Source: ChEMBL document CHEMBL4406880, “Design, synthesis, and bioactivity of dihydropyrimidine derivatives as kinesin spindle protein inhibitors” (Bioorg Med Chem, 2019)

Assays:
Format in all cases: functional
CCRF-CEM = experiment: Growth inhibition of human CCRF-CEM cells assessed as growth percentage at 10 uM incubated for 48 hrs by sulforhodamine B assay relative to control; settings: read-out: Activity
Method in brief: (§1)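 NCI-60 one-dose screen: cells in RPMI 1640 with 5% FBS and 2 mM L-glutamine, plated at 5,000–40,000 cells/well and preincubated 24 h at 37 °C, 5% CO2. Compound is added from a DMSO stock to a final 10 µM and incubated 48 h. Cells are TCA-fixed and stained with sulforhodamine B, read at 515 nm. Output is % growth versus untreated control, with a time-zero plate.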

DU-145 = experiment: Growth inhibition of human DU145 cells assessed as growth percentage at 10 uM incubated for 48 hrs by sulforhodamine B assay relative to control; settings: DU-145, 48 h, read-out: Activity; method in brief: as §1
TK-10 = experiment: Growth inhibition of human TK10 cells assessed as growth percentage at 10 uM incubated for 48 hrs by sulforhodamine B assay relative to control; settings: TK-10, 48 h, read-out: Activity
Method in brief: (§2)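 NCI-60 single-dose screen. Cells were grown in RPMI 1640 with 5% FBS and 2 mM L-glutamine and plated at 5,000–40,000 cells/well. After an overnight preincubation at 37 °C in 5% CO2, compound was added at a final 10 µM from a DMSO stock, with DMSO/PBS controls. After 48 h, cells were TCA-fixed and stained with 0.4% SRB, and absorbance was read at 515 nm. Growth is given as a percentage of untreated control.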

NCI-H226 = experiment: Growth inhibition of human NCI-H226 cells assessed as growth percentage at 10 uM incubated for 48 hrs by sulforhodamine B assay relative to control; settings: NCI-H226, 48 h, read-out: Activity
Method in brief: (§3)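 NCI-60 one-dose screen. Cells in RPMI 1640 with 5% FBS and 2 mM L-glutamine, seeded at 5,000–40,000 cells/well according to doubling time, and preincubated overnight at 37 °C, 5% CO2. A time-zero plate was TCA-fixed at drug addition. Compound from DMSO stock, final 10 µM, 48 h; DMSO vehicle controls. Fixation with TCA, 10% final (16% for suspension cells). SRB stain, Tris solubilization, A515. Result given as % growth versus untreated cells.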

MDA-MB-435 = experiment: Growth inhibition of human MDA-MB-435 cells assessed as growth percentage at 10 uM incubated for 48 hrs by sulforhodamine B assay relative to control; settings: MDA-MB-435, 48 h, read-out: Activity; method in brief: as §3
T47D = experiment: Growth inhibition of human T47D cells assessed as growth percentage at 10 uM incubated for 48 hrs by sulforhodamine B assay relative to control; settings: read-out: Activity; method in brief: as §2
UACC-62 = experiment: Growth inhibition of human UACC62 cells assessed as growth percentage at 10 uM incubated for 48 hrs by sulforhodamine B assay relative to control; settings: UACC-62, 48 h, read-out: Activity; method in brief: as §2
U-251 = experiment: Growth inhibition of human U251 cells assessed as growth percentage at 10 uM incubated for 48 hrs by sulforhodamine B assay relative to control; settings: U-251, 48 h, read-out: Activity; method in brief: as §2
K562 = experiment: Growth inhibition of human K562 cells assessed as growth percentage at 10 uM incubated for 48 hrs by sulforhodamine B assay relative to control; settings: K562, 48 h, read-out: Activity; method in brief: as §3
SNB-19 = experiment: Growth inhibition of human SNB19 cells assessed as growth percentage at 10 uM incubated for 48 hrs by sulforhodamine B assay relative to control; settings: SNB-19, 48 h, read-out: Activity; method in brief: as §2
KM12 = experiment: Growth inhibition of human KM12 cells assessed as growth percentage at 10 uM incubated for 48 hrs by sulforhodamine B assay relative to control; settings: KM12, 48 h, read-out: Activity; method in brief: as §3
OVCAR-8 = experiment: Growth inhibition of human OVCAR8 cells assessed as growth percentage at 10 uM incubated for 48 hrs by sulforhodamine B assay relative to control; settings: OVCAR-8, 48 h, read-out: Activity; method in brief: as §2
NCI-H522 = experiment: Growth inhibition of human NCI-H522 cells assessed as growth percentage at 10 uM incubated for 48 hrs by sulforhodamine B assay relative to control; settings: NCI-H522, 48 h, read-out: Activity; method in brief: as §3
HL-60(TB) = experiment: Growth inhibition of human HL-60(TB) cells assessed as growth percentage at 10 uM incubated for 48 hrs by sulforhodamine B assay relative to control; settings: HL-60, 48 h, read-out: Activity
Method in brief: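 NCI-60 single-dose screen. Cells in RPMI 1640 with 5% FBS and 2 mM L-glutamine are plated at 5,000–40,000 cells/well and preincubated overnight at 37 °C, 5% CO2. Compound is added from a DMSO stock at 10 µM final for 48 h. Cells are TCA-fixed (suspension cells 16% final) and stained with SRB. Absorbance is read at 515 nm, and percentage growth is calculated against untreated controls with a time-zero plate.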

Hs-578T = experiment: Growth inhibition of human Hs 578T cells assessed as growth percentage at 10 uM incubated for 48 hrs by sulforhodamine B assay relative to control; settings: read-out: Activity; method in brief: as §3
IGROV-1 = experiment: Growth inhibition of human IGROV1 cells assessed as growth percentage at 10 uM incubated for 48 hrs by sulforhodamine B assay relative to control; settings: IGROV-1, 48 h, read-out: Activity; method in brief: as §3
M14 = experiment: Growth inhibition of human M14 cells assessed as growth percentage at 10 uM incubated for 48 hrs by sulforhodamine B assay relative to control; settings: M14, 48 h, read-out: Activity; method in brief: as §3
MOLT-4 = experiment: Growth inhibition of human MOLT4 cells assessed as growth percentage at 10 uM incubated for 48 hrs by sulforhodamine B assay relative to control; settings: MOLT-4, 48 h, read-out: Activity; method in brief: as §3
EKVX = experiment: Growth inhibition of human EKVX cells assessed as growth percentage at 10 uM incubated for 48 hrs by sulforhodamine B assay relative to control; settings: read-out: Activity; method in brief: as §1
MDA-MB-231 = experiment: Growth inhibition of human MDA-MB-231 cells assessed as growth percentage at 10 uM incubated for 48 hrs by sulforhodamine B assay relative to control; settings: MDA-MB-231, 48 h, read-out: Activity; method in brief: as §3
COLO 205 = experiment: Growth inhibition of human COLO205 cells assessed as growth percentage at 10 uM incubated for 48 hrs by sulforhodamine B assay relative to control; settings: COLO 205, 48 h, read-out: Activity; method in brief: as §1
MCF7 = experiment: Growth inhibition of human MCF7 cells assessed as growth percentage at 10 uM incubated for 48 hrs by sulforhodamine B assay relative to control; settings: MCF7, 48 h, read-out: Activity; method in brief: as §3
UO-31 = experiment: Growth inhibition of human UO31 cells assessed as growth percentage at 10 uM incubated for 48 hrs by sulforhodamine B assay relative to control; settings: UO-31, 48 h, read-out: Activity; method in brief: as §2
SK-MEL-2 = experiment: Growth inhibition of human SK-MEL-2 cells assessed as growth percentage at 10 uM incubated for 48 hrs by sulforhodamine B assay relative to control; settings: SK-MEL-2, 48 h, read-out: Activity; method in brief: as §2

| SMILES | growth at 10 µM (CCRF-CEM) [%] | growth at 10 µM (DU-145) [%] | growth at 10 µM (TK-10) [%] | growth at 10 µM (NCI-H226) [%] | growth at 10 µM (MDA-MB-435) [%] | growth at 10 µM (T47D) [%] | growth at 10 µM (UACC-62) [%] | growth at 10 µM (U-251) [%] | growth at 10 µM (K562) [%] | growth at 10 µM (SNB-19) [%] | growth at 10 µM (KM12) [%] | growth at 10 µM (OVCAR-8) [%] | growth at 10 µM (NCI-H522) [%] | growth at 10 µM (HL-60(TB)) [%] | growth at 10 µM (Hs-578T) [%] | growth at 10 µM (IGROV-1) [%] | growth at 10 µM (M14) [%] | growth at 10 µM (MOLT-4) [%] | growth at 10 µM (EKVX) [%] | growth at 10 µM (MDA-MB-231) [%] | further results |
| --- | --- | --- | --- | --- | --- | --- | --- | --- | --- | --- | --- | --- | --- | --- | --- | --- | --- | --- | --- | --- | --- |
| O=C1NC2=C(C(=O)c3ccccc32)C(c2ccc3c(c2)OCO3)N1 (racemic) | 103 | 114 | 96.1 | 102 | 105 | 95 | 101 | 100 | 104 | 97.9 | 111 | 102 | 90.7 | 98.9 | 98.8 | 104 | 110 | 104 | 97.4 | 109 | growth at 10 µM (COLO 205): 115%; growth at 10 µM (MCF7): 96.5%; growth at 10 µM (UO-31): 85.4%; growth at 10 µM (SK-MEL-2): 108% |
| CC1=C(C(=O)c2ccccc2)C(c2ccc3c(c2)OCO3)NC(=O)N1 (racemic) | 98.5 | 105 | 99 | 97.4 | 90.1 | 91.2 | 94.3 | 96.5 | 92.7 | 101 | 99.9 | 99.3 | 90.3 | 105 | 102 | 90.6 | 99.8 | 103 | 95.1 | 102 | growth at 10 µM (COLO 205): 114%; growth at 10 µM (MCF7): 97.5%; growth at 10 µM (UO-31): 80.6%; growth at 10 µM (SK-MEL-2): 105% |
| CC(=O)N1C(=S)NC(C)=C(C(=O)OC(C)C)C1c1ccc2c(c1)OCO2 (racemic) | 81.5 | 104 | 103 | 94.8 | 102 | 70.4 | 95.6 | 92.6 | 83.2 | 98.1 | 99.7 | 96.4 | 78 | 99.3 | 98 | 106 | 96.8 | 95.2 | 99.7 | 88.9 | growth at 10 µM (COLO 205): 99.5%; growth at 10 µM (MCF7): 97.2%; growth at 10 µM (UO-31): 91.3%; growth at 10 µM (SK-MEL-2): 110% |
